Measured values taken from ChEMBL document CHEMBL5532703, “A new class of 7-deazaguanine agents targeting autoimmune diseases: dramatic reduction of synovial fibroblast IL-6 production from human rheumatoid arthritis patients and improved performance against murine experimental autoimmune encephalomyelitis” (RSC Med Chem, 2024).
Calls of active or inactive are those of the source. The calls are words filed in the database; no cut-off is given here.

What was measured:
Synovial fibroblasts [1] = assay: Anti-inflammatory activity in human Synovial fibroblasts derived from rheumatoid arthritis patient assessed as reduction in TNF-alpha induced IL-6 production at 200 uM measured after 72 hrs by ELISA; type: functional, cell-based
Outline: (§1)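 Synovial fibroblasts came from collagenase-digested (1 mg/mL, 4 h, 37 °C) RA patient biopsies, grown in RPMI-1640 with 10% FCS and used at passages 3–8. Cultures were stimulated with TNFα (10 ng/mL) while exposed to compound, with medium and compound renewed at 24 h. Supernatants were collected at 72 h for IL-6 ELISA, relative to a 4% DMSO/PBS vehicle control.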

Mus musculus [2] = assay: Anti-inflammatory activity in complete Freund's adjuvant/MOG (35 to 55 residues)/pertussis toxin-induced experimental autoimmune encephalomyelitis C57BL/6 mouse model assessed as decrease in disease progression at 9 mg/kg,ip administration observed after 7 days; type: functional, organism-based; details: time 7.0 day
Outline: (§2)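 Female C57BL/6 mice, 10–12 weeks old and about 20 g, with EAE induced by s.c. CFA/MOG plus i.p. pertussis toxin on days 0 and 2. Mice entered the study at clinical score 1.5–2, which was day 0, and were randomised. Each received 200 µL i.p. daily for 7 days of 4 mM compound (equimolar dosing) in 4% DMSO/PBS, made fresh. Vehicle controls were used, n = 4–5, with clinical scores recorded daily post treatment.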

Mus musculus [3] = assay: Anti-inflammatory activity in complete Freund's adjuvant/MOG (35 to 55 residues)/pertussis toxin-induced experimental autoimmune encephalomyelitis C57BL/6 mouse model assessed as decrease in disease progression at 9 mg/kg,ip administration observed after 3 days; type: functional, organism-based; details: time 3.0 day; outline: as §2
Mus musculus [4] = assay: Anti-inflammatory activity in complete Freund's adjuvant/MOG (35 to 55 residues)/pertussis toxin-induced experimental autoimmune encephalomyelitis C57BL/6 mouse model assessed as decrease in disease progression at 16 mg/kg,ip administration observed after 2 days; type: functional, organism-based; details: time 2.0 day; outline: as §2
Mus musculus [5] = assay: Anti-inflammatory activity in complete Freund's adjuvant/MOG (35 to 55 residues)/pertussis toxin-induced experimental autoimmune encephalomyelitis C57BL/6 mouse model assessed as decrease in disease progression at 16 mg/kg,ip administration observed after 1 day; type: functional, organism-based; outline: as §2
Mus musculus [6] = assay: Anti-inflammatory activity in complete Freund's adjuvant/MOG (35 to 55 residues)/pertussis toxin-induced experimental autoimmune encephalomyelitis C57BL/6 mouse model assessed as decrease in disease progression at ip administration observed after 4 days; type: functional, organism-based; details: time 4.0 day
Outline: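 EAE in female C57BL/6 mice, induced with CFA/MOG s.c. and pertussis toxin i.p. Mice were enrolled at clinical score 1.5–2 and randomised, then dosed i.p. daily with compound diluted to 4 mM in 4% DMSO/PBS, 200 µL per mouse. This was a 4-day study, n = 5, with 4% DMSO/PBS vehicle controls. Clinical score was tracked daily after treatment started.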

Mus musculus [7] = assay: Anti-inflammatory activity in complete Freund's adjuvant/MOG (35 to 55 residues)/pertussis toxin-induced experimental autoimmune encephalomyelitis C57BL/6 mouse model assessed as decrease in disease progression at 15 mg/kg,ip administration observed after 1 day; type: functional, organism-based; outline: as §2
Mus musculus [8] = assay: Anti-inflammatory activity in complete Freund's adjuvant/MOG (35 to 55 residues)/pertussis toxin-induced experimental autoimmune encephalomyelitis C57BL/6 mouse model assessed as decrease in disease progression at 15 mg/kg,ip administration observed after 7 days; type: functional, organism-based; details: time 7.0 day; outline: as §2
Synovial fibroblasts [9] = assay: Anti-inflammatory activity in human Synovial fibroblasts derived from rheumatoid arthritis patient assessed as reduction in TNF-alpha induced IL-6 production measured after 72 hrs by ELISA; type: functional, cell-based; outline: as §1
Mus musculus [10] = assay: Anti-inflammatory activity in complete Freund's adjuvant/MOG (35 to 55 residues)/pertussis toxin-induced experimental autoimmune encephalomyelitis C57BL/6 mouse model assessed as decrease in disease progression at 15 mg/kg,ip administration observed after 3 days; type: functional, organism-based; details: time 3.0 day; outline: as §2

## Nc1nc2[nH]cc(CNCCC3(c4ccccc4)CC3)c2c(=O)[nH]1
Synovial fibroblasts [1]
  Activity: Active

## CO/N=C/c1c[nH]c2nc(N)[nH]c(=O)c12
Synovial fibroblasts [1]
  Activity: Active
Mus musculus [2]
  Activity: inactive
Mus musculus [3]
  Activity: Active

## Nc1nc2[nH]cc(CNCCCc3ccsc3)c2c(=O)[nH]1
Synovial fibroblasts [1]
  Activity: Active

## C[C@H](CCNCc1c[nH]c2nc(N)[nH]c(=O)c12)c1ccccc1
Synovial fibroblasts [1]
  Activity: inactive

## Nc1nc2[nH]cc(CNCCC3(c4ccccc4)SCCS3)c2c(=O)[nH]1
Synovial fibroblasts [1]
  Activity: inactive

## Nc1nc2[nH]cc(CNCC[C@H](O)c3ccccc3)c2c(=O)[nH]1
Synovial fibroblasts [1]
  Activity: Active

## CCC(CC)(CCNCc1c[nH]c2nc(N)[nH]c(=O)c12)c1ccccc1
Synovial fibroblasts [1]
  Activity: Active

## CC(C)(CCNCc1c[nH]c2nc(N)[nH]c(=O)c12)c1ccccc1
Synovial fibroblasts [1]
  Activity: Active
Mus musculus [4]
  Activity: Active

## Nc1nc2[nH]cc(CNCCC(=O)c3ccccc3)c2c(=O)[nH]1
Mus musculus [5]
  Activity: Active
Synovial fibroblasts [1]
  Activity: Active

## Nc1nc2[nH]cc(CNCC[C@@H](O)c3ccccc3)c2c(=O)[nH]1
Synovial fibroblasts [1]
  Activity: Active

## Nc1nc2[nH]cc(/C=N/O)c2c(=O)[nH]1
Synovial fibroblasts [1]
  Activity: Active
Mus musculus [2]
  Activity: Active

## CC(CCNCc1c[nH]c2nc(N)[nH]c(=O)c12)c1ccccc1 (stereo unspecified)
Synovial fibroblasts [1]
  Activity: Active

## Nc1nc2[nH]cc(CNOCCc3ccccc3)c2c(=O)[nH]1
Mus musculus [6]
  Activity: Active
Synovial fibroblasts [1]
  Activity: Active

## Nc1nc2[nH]cc(CNCCCc3ccccc3)c2c(=O)[nH]1
Mus musculus [7]
  Activity: Active
Mus musculus [8]
  Activity: Active
Synovial fibroblasts [9]
  Activity: Dose-Dependent Effect
Mus musculus [10]
  Activity: Active

## Nc1nc2[nH]cc(CNCCC(c3ccccc3)c3ccccc3)c2c(=O)[nH]1
Synovial fibroblasts [1]
  Activity: Active

## Nc1nc2[nH]cc(/C=N/OCc3ccccc3)c2c(=O)[nH]1
Synovial fibroblasts [1]
  Activity: Active

## Nc1nc2[nH]cc(CNCCNc3ccccc3)c2c(=O)[nH]1
Synovial fibroblasts [1]
  Activity: Active
